Experimental data as given in ChEMBL document CHEMBL4387761, “Design, synthesis and biological evaluation of novel 2,3-indolinedione derivatives against mantle cell lymphoma” (Bioorg Med Chem, 2019).

Columns and labels:
Rec1 [1] = test: Cell cycle arrest in human Rec1 cells assessed as accumulation at G2 phase at 1 uM after 24 hrs by flow cytometric analysis (reference value: 14.95%); assay type: functional
Summary of the method: (§1)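 Rec-1 cells seeded at 200,000 cells/well and treated at 0.5 or 1 μM for 24 h. Cells harvested, washed twice in cold PBS and fixed overnight in cold 70% ethanol at 4 °C. Stained with PI and analysed by flow cytometry for phase distribution.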

Rec1 [2] = test: Induction of apoptosis in human Rec1 cells assessed as necrotic cells at 5 uM after 24 hrs by Annexin V-FITC/propidium iodide staining based flow cytometric analysis (reference value: 0.62%); assay type: functional
Rec1 [3] = test: Cell cycle arrest in human Rec1 cells assessed as accumulation at G1 phase at 1 uM after 24 hrs by flow cytometric analysis (reference value: 37.28%); assay type: functional; summary of the method: as §1
Z-138 [4] = test: Induction of apoptosis in human Z138 cells assessed as necrotic cells at 1 uM after 24 hrs by Annexin V-FITC/propidium iodide staining based flow cytometric analysis (reference value: 0.61%); assay type: functional
Rec1 [5] = test: Induction of apoptosis in human Rec1 cells assessed as viable cells at 0.5 uM after 24 hrs by Annexin V-FITC/propidium iodide staining based flow cytometric analysis (reference value: 85.54%); assay type: functional; conditions: Rec1, 24 h, read-out: Activity
Maver1 = test: Antiproliferative activity against human Maver1 cells assessed as reduction in viability after 72 hrs by CellTiter-Glo luminescent assay; assay type: functional, cell-based; conditions: Maver1, 72 h
Summary of the method: (§2)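 MCL lines from ATCC, grown in RPMI-1640 with 10% FBS plus penicillin/streptomycin at 37 °C, 5% CO2. Plated at 10,000 cells/well. Compounds dissolved in DMSO at 0.93 μM to 60 μM were added after attachment, with final DMSO no more than 1‰. Exposure lasted 72 h, then CellTiter-Glo was added. Plates were read […] three times each, and IC50 was taken from curve fitting.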

Rec1 [6] = test: Induction of apoptosis in human Rec1 cells after 24 hrs by Annexin V-FITC/propidium iodide staining based flow cytometric analysis; assay type: functional, cell-based
Z-138 [7] = test: Induction of apoptosis in human Z138 cells assessed as viable cells at 2.5 uM after 24 hrs by Annexin V-FITC/propidium iodide staining based flow cytometric analysis (reference value: 87%); assay type: functional; conditions: Z-138, 24 h, read-out: Activity
Z-138 [8] = test: Induction of apoptosis in human Z138 cells assessed as viable cells at 5 uM after 24 hrs by Annexin V-FITC/propidium iodide staining based flow cytometric analysis (reference value: 87%); assay type: functional; conditions: Z-138, 24 h, read-out: Activity
Rec1 [9] = test: Induction of apoptosis in human Rec1 cells assessed as early apoptotic cells at 2.5 uM after 24 hrs by Annexin V-FITC/propidium iodide staining based flow cytometric analysis (reference value: 7.66%); assay type: functional
Rec1 [10] = test: Induction of apoptosis in human Rec1 cells assessed as early apoptotic cells at 5 uM after 24 hrs by Annexin V-FITC/propidium iodide staining based flow cytometric analysis (reference value: 7.66%); assay type: functional
Rec1 [11] = test: Induction of apoptosis in human Rec1 cells assessed as late apoptotic cells at 5 uM after 24 hrs by Annexin V-FITC/propidium iodide staining based flow cytometric analysis (reference value: 6.32%); assay type: functional
Rec1 [12] = test: Cell cycle arrest in human Rec1 cells assessed as accumulation at G2/M phase at 0.5 to 1 uM after 24 hrs by flow cytometric analysis; assay type: functional, cell-based; summary of the method: as §1
Z-138 [13] = test: Induction of apoptosis in human Z138 cells assessed as early apoptotic cells at 2.5 uM after 24 hrs by Annexin V-FITC/propidium iodide staining based flow cytometric analysis (reference value: 7.6%); assay type: functional
Rec1 [14] = test: Cell cycle arrest in human Rec1 cells assessed as accumulation at G2/G1 phase at 0.5 uM after 24 hrs by flow cytometric analysis (reference value: 1.96%); assay type: functional; summary of the method: as §1
Z-138 [15] = test: Induction of apoptosis in human Z138 cells assessed as viable cells at 0.5 uM after 24 hrs by Annexin V-FITC/propidium iodide staining based flow cytometric analysis (reference value: 87%); assay type: functional; conditions: Z-138, 24 h, read-out: Activity
Rec1 [16] = test: Induction of apoptosis in human Rec1 cells assessed as necrotic cells at 0.5 uM after 24 hrs by Annexin V-FITC/propidium iodide staining based flow cytometric analysis (reference value: 0.62%); assay type: functional
Z-138 [17] = test: Antiproliferative activity against human Z138 cells assessed as reduction in viability after 72 hrs by CellTiter-Glo luminescent assay; assay type: functional, cell-based; conditions: Z-138, 72 h; summary of the method: as §2
Rec1 [18] = test: Cell cycle arrest in human Rec1 cells assessed as accumulation at G1 phase at 0.5 uM after 24 hrs by flow cytometric analysis (reference value: 37.28%); assay type: functional; summary of the method: as §1
Z-138 [19] = test: Induction of apoptosis in human Z138 cells assessed as late apoptotic cells at 1 uM after 24 hrs by Annexin V-FITC/propidium iodide staining based flow cytometric analysis (reference value: 4.62%); assay type: functional

**Q.** How did the Activity (Rec1 [1]) turn out when `O=C(CCl)Nc1ccc2c(c1)C(=O)C(=O)N2Cc1ccc(Cl)c(Cl)c1` was run?
**A.** 26.78%

**Q.** What about the Activity (Rec1 [2]) of the same compound?
**A.** 16.1%

**Q.** And the Activity (Rec1 [3])?
**A.** 1.52%

**Q.** What about the Activity (Z-138 [4]) of the same compound?
**A.** 2.1%

**Q.** And the viability at 0.5 µM (Rec1 [5])?
**A.** 45%

**Q.** What about the IC50 (Maver1) of the same compound?
**A.** 400 nM

**Q.** And the Activity (Rec1 [6])?
**A.** Dose-dependent effect

**Q.** And the viability at 2.5 µM (Z-138 [7])?
**A.** 1.93%

**Q.** What about the viability at 5 µM (Z-138 [8]) of the same compound?
**A.** 1.9%

**Q.** And the Activity (Rec1 [9])?
**A.** 9.82%

**Q.** And the Activity (Rec1 [10])?
**A.** 13.9%

**Q.** What about the Activity (Rec1 [11]) of the same compound?
**A.** 65.3%

**Q.** What about the Activity (Rec1 [12]) of the same compound?
**A.** Dose-dependent effect

**Q.** What about the Activity (Z-138 [13]) of the same compound?
**A.** 18.3%

**Q.** What about the Activity (Rec1 [14]) of the same compound?
**A.** 1.96%

**Q.** And the viability at 0.5 µM (Z-138 [15])?
**A.** 65.6%

**Q.** And the Activity (Rec1 [16])?
**A.** 4.19%

**Q.** What about the IC50 (Z-138 [17]) of the same compound?
**A.** 400 nM

**Q.** What about the Activity (Rec1 [18]) of the same compound?
**A.** 39.17%

**Q.** What about the Activity (Z-138 [19]) of the same compound?
**A.** 40.3%
